Results from ChEMBL document CHEMBL3774386, “Synthesis and structure activity relationship investigation of triazolo[1,5-a]pyrimidines as CB2 cannabinoid receptor inverse agonists” (Eur J Med Chem, 2016).

Assays:
Cannabinoid receptor 2 [1] = target: T1, Cannabinoid receptor 2 (Homo sapiens, UniProt P34972); experiment: Antagonist activity at human CB2 receptor transfected in CHO cells assessed as inhibition of WIN 55,212-2 mediated suppression of forksolin induced cAMP production by scintillation counting analysis; format: functional, cell-based
T1 sequence (P34972 whole entry): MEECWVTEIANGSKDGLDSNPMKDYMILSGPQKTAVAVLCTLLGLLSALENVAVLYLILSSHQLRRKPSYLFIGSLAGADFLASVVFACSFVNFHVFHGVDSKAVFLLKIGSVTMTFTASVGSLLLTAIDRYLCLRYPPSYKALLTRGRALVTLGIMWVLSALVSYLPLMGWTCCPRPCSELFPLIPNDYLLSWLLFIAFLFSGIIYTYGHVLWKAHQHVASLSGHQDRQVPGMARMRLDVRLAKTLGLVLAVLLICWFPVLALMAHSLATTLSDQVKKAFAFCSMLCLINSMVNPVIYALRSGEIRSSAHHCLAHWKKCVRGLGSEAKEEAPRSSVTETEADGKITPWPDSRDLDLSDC
How it was run: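 Human CB2-transfected CHO cells, 1 × 10^6 cells/assay, forskolin-stimulated, with WIN 55,212-2 (20 nM) plus compound over a concentration range. cAMP read by [3H]-cAMP competition: 150 min at 4 °C, charcoal separation, scintillation counting. IC50 derived from reversal of the WIN 55,212-2 inhibition; mean ± SEM of three experiments in duplicate.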

Cannabinoid receptor 2 [2] = target: T1, Cannabinoid receptor 2; experiment: Displacement of [3H]CP-55,940 from human CB2 receptor expressed in CHO cell membranes after 60 mins by scintillation counting analysis
Cannabinoid receptor 1 = Cannabinoid receptor 1 (Homo sapiens, UniProt P21554); experiment: Displacement of [3H]CP-55,940 from human CB1 receptor expressed in CHO cell membranes after 90 mins by scintillation counting analysis
Chain of Cannabinoid receptor 1 (P21554 whole entry): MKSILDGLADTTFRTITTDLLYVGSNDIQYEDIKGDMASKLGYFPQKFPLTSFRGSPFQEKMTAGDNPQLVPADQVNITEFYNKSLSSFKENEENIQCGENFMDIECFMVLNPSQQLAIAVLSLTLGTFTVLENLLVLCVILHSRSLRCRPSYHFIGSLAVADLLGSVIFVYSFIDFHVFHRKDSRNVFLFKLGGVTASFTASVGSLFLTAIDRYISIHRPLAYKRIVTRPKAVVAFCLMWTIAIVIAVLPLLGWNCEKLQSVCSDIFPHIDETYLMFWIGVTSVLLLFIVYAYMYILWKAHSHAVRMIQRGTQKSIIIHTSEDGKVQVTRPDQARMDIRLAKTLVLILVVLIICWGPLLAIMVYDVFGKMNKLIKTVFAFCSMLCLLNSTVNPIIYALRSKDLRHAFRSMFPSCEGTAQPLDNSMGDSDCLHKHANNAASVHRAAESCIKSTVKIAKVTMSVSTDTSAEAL

Cannabinoid receptor 2 [3] = target: T1, Cannabinoid receptor 2; experiment: Inverse agonist activity at human CB2 receptor transfected in CHO cells assessed as increase in forksolin stimulated cAMP production by scintillation counting analysis; format: functional, cell-based
How it was run: (§1)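 Human CB2-transfected CHO cells detached with trypsin, 1 × 10^6 cells/assay, with forskolin and compound over a concentration curve. cAMP measured by [3H]-cAMP competition: 150 min at 4 °C, charcoal, centrifugation, supernatant counted. Expressed as % increase of forskolin-stimulated cAMP and fitted for EC50; three independent experiments in duplicate.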

Cannabinoid receptor 2 [4] = target: T1, Cannabinoid receptor 2; experiment: Inverse agonist activity at human CB2 receptor transfected in CHO cells assessed as increase in forksolin stimulated cAMP production at 1 uM by scintillation counting analysis relative to control; format: functional, cell-based
CHO = experiment: Selectivity ratio of Ki for human CB1 receptor expressed in CHO cell membranes to Ki for human CB2 receptor expressed in CHO cell membranes; format: cell-based
How it was run: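 CHO membranes with human CB1 or CB2 in 50 mM Tris-HCl, 0.5% BSA, pH 7.4, 5 mM MgCl2, with 1 mM (CB1) or 2.5 mM (CB2) EDTA. Competition against 0.5 nM [3H]CP-55,940 at 30 °C for 90 min (CB1) or 60 min (CB2). GF/C filtration, scintillation counting. Ki from IC50 by Cheng–Prusoff; mean ± SEM, n = 4.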

Cannabinoid receptor 2 [5] = target: T1, Cannabinoid receptor 2; experiment: Inverse agonist activity at human CB2 receptor transfected in CHO cells assessed as increase in forksolin stimulated cAMP production at 10 uM by scintillation counting analysis relative to control; format: functional, cell-based
Cannabinoid receptor 2 [6] = target: T1, Cannabinoid receptor 2; experiment: Partial agonist activity at human CB2 receptor transfected in CHO cells assessed as forksolin stimulated cAMP production by scintillation counting analysis relative to control; format: functional, cell-based; how it was run: as §1

SMILES | IC50 (Cannabinoid receptor 2 [1]) | Ki (Cannabinoid receptor 2 [2]) | Ki (Cannabinoid receptor 1) | EC50 (Cannabinoid receptor 2 [3]) | Emax (Cannabinoid receptor 2 [4]) | Ratio Ki (CHO) | Emax (Cannabinoid receptor 2 [5]) | Emax (Cannabinoid receptor 2 [6])
CCCCCn1cc(C(=O)NC2CCCCC2)c(=O)n2nc(-c3ccc(C)cc3)nc12 | 79 nM | 31 nM | > 10000 nM | 464 nM | 53% | > 323 | 132% | –
CCCCCn1cc(C(=O)NC2CCCCCC2)c(=O)n2nc(N3CCOCC3)nc12 | – | 566 nM | > 10000 nM | – | – | > 18 | – | –
CCCCCn1cc(C(=O)NC23CC4CC(C)(CC(C)(C4)C2)C3)c(=O)n2ncnc12 | – | 25 nM | 622 nM | 88 nM | 53% | 25 | 132% | 60%
CCCCCn1cc(C(=O)NC2CCCCC2)c(=O)n2nc(SC)nc12 | – | 716 nM | > 10000 nM | – | – | > 14 | – | –
CCCCCn1cc(C(=O)NC2CCCCC2)c(=O)n2nc(C)nc12 | – | 674 nM | 488 nM | – | – | 1 | – | –
CCCCCn1cc(C(=O)NC23CC4CC(CC(C4)C2)C3)c(=O)n2nc(-c3ccccc3)nc12 | 8.6 nM | – | – | 161 nM | 53% | 146 | 132% | –
CCCCCn1cc(C(=O)NC23CC4CC(CC(C4)C2)C3)c(=O)n2nc(C)nc12 | 865 nM | 383 nM | 471 nM | 2080 nM | 53% | 1 | 132% | –
CCCCCn1cc(C(=O)NC23CC4CC(CC(C4)C2)C3)c(=O)n2nc(-c3ccc(OC)cc3)nc12 | 128 nM | 47 nM | 3720 nM | 858 nM | 53% | 79 | 132% | –
CCCCCn1cc(C(=O)NC2CCCCC2)c(=O)n2nc(N3CCOCC3)nc12 | – | > 10000 nM | > 10000 nM | – | – | – | – | –
CCCCCn1cc(C(=O)NC23CC4CC(CC(C4)C2)C3)c(=O)n2ncnc12 | – | – | – | – | 53% | 36 | 132% | 57%
CCCCCn1cc(C(=O)NC23CC4CC(C)(CC(C)(C4)C2)C3)c(=O)n2nc(-c3ccccc3)nc12 | 18.4 nM | 8.4 nM | 653 nM | 489 nM | – | 77 | 243% | –
Cc1c(C(=O)c2cccc3ccccc23)c2cccc3c2n1[C@H](CN1CCOCC1)CO3 | – | – | – | – | 53% | – | 132% | –
CCCCCn1cc(C(=O)NC2CCCCC2)c(=O)n2nc(N(C)Cc3ccccc3)nc12 | – | 1330 nM | > 10000 nM | – | – | > 7 | – | –
C=CCN(CC=C)c1nc2n(CCCCC)cc(C(=O)NC3CCCCC3)c(=O)n2n1 | – | 1350 nM | > 10000 nM | – | – | > 7 | – | –
CCCCCn1cc(C(=O)NC2CCCCCC2)c(=O)n2ncnc12 | – | 514 nM | 717 nM | – | – | 1 | – | –
CCCCCn1cc(C(=O)NC2CCCCC2)c(=O)n2nc(-c3ccc(Cl)cc3)nc12 | – | 117 nM | 4720 nM | – | – | 40 | – | –
C=CCN(CC=C)c1nc2n(CCCCC)cc(C(=O)NC34CC5CC(CC(C5)C3)C4)c(=O)n2n1 | – | 158 nM | > 10000 nM | – | – | > 63 | – | –
CCCCCn1cc(C(=O)NC2CCCCC2)c(=O)n2nc(-c3ccccc3)nc12 | 111 nM | 43 nM | 3210 nM | 756 nM | 53% | 75 | 132% | –
CCCCCn1cc(C(=O)NC23CC4CC(CC(C4)C2)C3)c(=O)n2nc(-c3ccc(C)cc3)nc12 | 12.6 nM | 6.8 nM | 1520 nM | 652 nM | – | 223 | 256% | –
CCCCCn1cc(C(=O)NC23CC4CC(CC(C4)C2)C3)c(=O)n2nc(N3CCOCC3)nc12 | 162 nM | 53 nM | > 10000 nM | 670 nM | 53% | 140 | 132% | –
CCCCCn1cc(C(=O)NC23CC4CC(CC(C4)C2)C3)c(=O)n2nc(-c3ccco3)nc12 | 124 nM | 45 nM | 1170 nM | 771 nM | 53% | 26 | 132% | –
CCCCCn1cc(C(=O)NC23CC4CC(CC(C4)C2)C3)c(=O)n2nc(-c3cccnc3)nc12 | – | 228 nM | > 10000 nM | – | – | > 44 | – | –
CCCCCn1cc(C(=O)NC23CC4CC(CC(C4)C2)C3)c(=O)n2nc(N(C)Cc3ccccc3)nc12 | 29 nM | 21 nM | > 10000 nM | 453 nM | 53% | > 476 | 132% | –
CCCCCn1cc(C(=O)NC2CCCCCC2)c(=O)n2nc(-c3ccc(C)cc3)nc12 | 64 nM | 22 nM | 6350 nM | 393 nM | 53% | 289 | 132% | –
CCCCCn1cc(C(=O)NC23CC4CC(CC(C4)C2)C3)c(=O)n2nc(SC)nc12 | 139 nM | 47 nM | > 10000 nM | 494 nM | 53% | > 213 | 132% | –
CCCCCn1cc(C(=O)NC2CCCCC2)c(=O)n2nc(N3CCN(C)CC3)nc12 | – | > 10000 nM | > 10000 nM | – | – | > 188 | – | –
CCCCCn1cc(C(=O)NC2CCCCC2)c(=O)n2nc(-c3ccc(OC)cc3)nc12 | – | 96 nM | 5850 nM | – | – | 61 | – | –
CCCCCn1cc(C(=O)NC23CC4CC(CC(C4)C2)C3)c(=O)n2nc(-c3ccc(Cl)cc3)nc12 | 24.6 nM | 11.3 nM | 5220 nM | 637 nM | – | 462 | 223% | –
CCCCCn1cc(C(=O)NC2CCCCCC2)c(=O)n2nc(-c3ccccc3)nc12 | 142 nM | 48 nM | 2480 nM | 849 nM | 53% | 52 | 132% | –
CCCCCn1cc(C(=O)NC2CCCCCC2)c(=O)n2nc(N3CCN(C)CC3)nc12 | – | 982 nM | > 10000 nM | – | – | > 10 | – | –
